Assay results from ChEMBL document CHEMBL3593166, “Hybrid chemistry. Part 4: Discovery of etravirine-VRX-480773 hybrids as potent HIV-1 non-nucleoside reverse transcriptase inhibitors” (Bioorg Med Chem, 2015).
The source made the active and inactive calls. No cut-off for these calls is given here.

Assays:
[1] = Cytotoxicity against human MT4 cells assessed as reduction in cell viability incubated for 4 days MTT method; format: cell-based
Method in brief: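 Uninfected MT-4 cells at 1 × 10^5 cells/mL exposed to serial compound dilutions (DMSO stocks, 50 mM or higher) in parallel with the antiviral test. Viability read by MTT after 4 days at 37 °C. CC50 is the concentration lowering viability by 50%. Values are means of at least three experiments.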

[2] = Selectivity index, ratio of CC50 for human MT4 cells to EC50 for HIV1 3B infected in human MT4 cells; format: toxicity, cell-based; conditions: HIV1 3B infected MT4 cells, read-out: Ratio CC50/EC50
Method in brief: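 SI calculated as CC50 in uninfected MT-4 cells divided by EC50 against WT HIV-1 IIIB. Both come from the 4-day MTT assays at 37 °C; infection was at MOI 0.02 with cells at 1 × 10^5 cells/mL.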

[3] = system: Human immunodeficiency virus 1; assay: Antiviral activity against HIV1 3B infected in human MT4 cells […] at 0.19 uM added 3 to 5 hrs post infection and measured 31 hrs post infection by p24 enzyme-linked immunosorbent assay; format: functional, organism-based
Method in brief: (§1)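 MT-4 cells infected with WT HIV-1 at m.o.i. 0.5; after 1 h adsorption, seeded at 45,000 cells/well, 37°C. Compounds added at 0, 1, 2, 3, 4, 5, 6, 7, 8, 9, 24 or 25 h post-infection. Reference agents at fixed levels (ETV 0.19 µM); hybrids at 100-fold their MT-4/MTT EC50. Virus production measured by p24 ELISA at 31 h post-infection.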

[4] = system: Human immunodeficiency virus 1; assay: Antiviral activity against HIV1 3B infected in human MT4 cells assessed as inhibition of virus-induced cytopathicity incubated for 4 days by MTT method; format: functional, organism-based; conditions: Human immunodeficiency virus 1, 3B, MT4, 96 h
Method in brief: (§2)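 Virus stocks titrated in MT-4 cells as CCID50. MT-4 cells at 1 × 10^5 cells/mL infected at MOI 0.02 (HIV-1 IIIB or HIV-2 ROD), then plated immediately over serial compound dilutions (DMSO stocks, 50 mM or higher). After 4 days at 37 °C, viable cells counted by MTT. EC50 from means of at least three separate experiments.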

[5] = system: Human immunodeficiency virus 1; assay: Antiviral activity against HIV1 RES056 expressing reverse transcriptase K103N + Y181C mutant infected in human MT4 cells assessed as inhibition of virus-induced cytopathicity incubated for 4 days by MTT method; format: functional, organism-based; conditions: Human immunodeficiency virus 1, RES056, MT4, 96 h
Method in brief: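 Serial compound dilutions in MT-4 cells (1 × 10^5 cells/mL) infected at MOI 0.02 with K103N+Y181C double-mutant HIV-1. Cells added to compound right after infection and incubated 4 days at 37 °C. Viable cells counted by MTT and EC50 derived. Cytotoxicity run in parallel on uninfected cells. Values are the mean of at least three experiments.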

[6] = system: Human immunodeficiency virus 2; assay: Antiviral activity against HIV2 ROD infected in human MT4 cells assessed as inhibition of virus-induced cytopathicity incubated for 4 days by MTT method; format: functional, organism-based; conditions: Human immunodeficiency virus 2, ISOLATE ROD, MT4, 96 h; method in brief: as §2
[7] = target: Human immunodeficiency virus type 1 reverse transcriptase (Human immunodeficiency virus 1, UniProt Q72547); assay: Inhibition of HIV1 recombinant wild type reverse transcriptase p66/p51 assessed as reduction in biotin deoxyuridine triphosphate (biotin-dUTP) incorporation using poly(rA)/oligo (dT)16 template and primer by spectrofluorometry
[8] = system: Human immunodeficiency virus 1; assay: Antiviral activity against HIV1 3B infected in human MT4 cells […] at 100 fold antiviral EC50 level added 3 to 5 hrs post infection and measured 31 hrs post infection by p24 enzyme-linked immunosorbent assay; format: functional, organism-based; method in brief: as §1
[9] = system: Human immunodeficiency virus 1; assay: Antiviral activity against HIV1 3B infected in human MT4 cells […] added 3 to 5 hrs post infection and measured 31 hrs post infection by p24 enzyme-linked immunosorbent assay; format: functional, organism-based
Method in brief: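 MT-4 cells infected with WT HIV-1 at m.o.i. 0.5 and allowed 1 h adsorption, then seeded at 45,000 cells/well at 37 °C. Compound added at set times from 0 to 25 h post-infection. Virus production read by p24 ELISA at 31 h post-infection.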

SMILES	CC50 at 96 h [1]	selectivity ratio [2]	inhibition [3]	EC50 [4]	EC50 [5]	EC50 [6]	IC50 [7]	inhibition [8]	inhibition [9]
Cc1cc(C#N)cc(C)c1Oc1nc(Nc2ccc(C#N)cc2)nc(N)c1Br [ETRAVIRINE]	> 4.6 µM	> 1120	Active	–	–	–	–	–	–
Cc1cc(C#N)cc(C)c1Oc1ccnc(SCC(=O)Nc2ccc(Br)cc2)n1	24 µM	17	–	1.4 µM	> 24 µM	> 24 µM	–	–	–
Cc1cc(C#N)cc(C)c1Oc1ccnc(SCC(=O)Nc2cc(Cl)cc(Cl)c2)n1	≥ 41 µM	> 3.7	–	10.8 µM	> 41 µM	> 41 µM	–	–	–
Cc1cc(C#N)cc(C)c1Oc1ccnc(SCC(=O)Nc2ccc(S(N)(=O)=O)cc2)n1	> 266 µM	> 34	–	7.9 µM	> 266 µM	> 266 µM	–	–	–
Cc1cc(C#N)cc(C)c1Oc1ccnc(SCC(=O)Nc2ccc(Cl)c(Cl)c2)n1	89 µM	17	–	5.3 µM	> 89 µM	> 89 µM	–	–	–
Cc1cc(C#N)cc(C)c1Oc1ccnc(SCC(=O)Nc2cccc([N+](=O)[O-])c2)n1	> 287 µM	> 7	–	41 µM	> 287 µM	> 287 µM	–	–	–
Cc1cc(C#N)cc(C)c1Oc1ccnc(SCC(=O)Nc2ccccc2Cl)n1	> 294 µM	> 1220	–	0.24 µM	≥ 10.9 µM	> 294 µM	0.473 µM	Active	–
Cc1cc(C#N)cc(C)c1Oc1ccnc(SCC(=O)Nc2ccc(Cl)cc2)n1	> 294 µM	> 75	–	3.9 µM	> 294 µM	> 294 µM	–	–	–
Cc1cc(S(N)(=O)=O)ccc1NC(=O)CSc1nccc(Oc2c(C)cc(C#N)cc2C)n1	46 µM	57	–	0.81 µM	> 46 µM	> 46 µM	2.77 µM	Active	–
Cc1cc(C#N)cc(C)c1Oc1ccnc(SCC(=O)Nc2cccc(Cl)c2)n1	> 294 µM	> 37	–	8 µM	> 294 µM	> 294 µM	–	–	–
Cc1ccnc2c1NC(=O)c1cccnc1N2C1CC1	–	–	–	–	–	–	–	–	Active
Cc1cc(C#N)cc(C)c1Oc1ccnc(SCC(=O)Nc2ccccc2[N+](=O)[O-])n1	> 287 µM	> 844	–	0.34 µM	> 287 µM	> 287 µM	1.17 µM	Active	–
Cc1cc(C#N)cc(C)c1Oc1ccnc(SCC(=O)Nc2cccc(F)c2)n1	> 306 µM	> 38	–	8.1 µM	> 306 µM	> 306 µM	–	–	–
Cc1ccc(NC(=O)CSc2nccc(Oc3c(C)cc(C#N)cc3C)n2)cc1	> 309 µM	> 61	–	5.1 µM	> 309 µM	> 309 µM	–	–	–
NS(=O)(=O)c1ccc(NC(=O)CSc2nnc(Br)n2-c2ccc(C3CC3)c3ccccc23)c(Cl)c1	5.82 µM	41600	–	0.00014 µM	0.00023 µM	–	–	–	–
Cc1cc(C#N)cc(C)c1Oc1ccnc(SCC(=O)Nc2ccccc2)n1	> 320 µM	–	–	> 320 µM	> 320 µM	> 320 µM	–	–	–
Cc1cc(C#N)cc(C)c1Oc1ccnc(SCC(=O)Nc2ccc(C#N)cc2)n1	> 301 µM	> 70	–	4.3 µM	> 301 µM	> 301 µM	–	–	–
Cc1cc(C#N)cc(C)c1Oc1ccnc(SCC(=O)Nc2ccc(Cl)cc2Cl)n1	> 272 µM	> 227	–	1.2 µM	> 272 µM	> 272 µM	–	–	–
Cc1cc(C#N)cc(C)c1Oc1ccnc(SCC(=O)Nc2ccc(O)cc2)n1	71 µM	9	–	8.3 µM	> 71 µM	> 71 µM	–	–	–
CC(C)Nc1cccnc1N1CCN(C(=O)c2cc3cc(NS(C)(=O)=O)ccc3[nH]2)CC1 [DELAVIRDINE]	> 44 µM	> 67	–	–	> 44 µM	–	–	–	–
Cc1cc(C#N)cc(C)c1Oc1ccnc(SCC(=O)Nc2ccc(C#N)cc2F)n1	> 288 µM	> 48	–	6 µM	> 288 µM	> 288 µM	–	–	–
Cc1cc(C#N)cc(C)c1Oc1ccnc(SCC(=O)Nc2ccc([N+](=O)[O-])cc2)n1	> 287 µM	> 205	–	1.4 µM	> 287 µM	> 287 µM	–	–	–
COc1ccc(NC(=O)CSc2nccc(Oc3c(C)cc(C#N)cc3C)n2)cc1	≥ 69 µM	≥ 9	–	7.3 µM	> 69 µM	> 69 µM	–	–	–
Cc1ccccc1NC(=O)CSc1nccc(Oc2c(C)cc(C#N)cc2C)n1	> 309 µM	> 52	–	5.9 µM	> 309 µM	> 309 µM	–	–	–
Cc1cc(C#N)cc(C)c1Oc1ccnc(SCC(=O)Nc2ccc(F)cc2)n1	> 306 µM	> 38	–	8 µM	> 306 µM	> 306 µM	–	–	–
